In brackets after ≈: the same amount, converted by molar mass.
Assays:
Format in all cases: functional
Klebsiella pneumoniae [1] = assay: Antibacterial activity against KPC-2 producing Klebsiella pneumoniae isolate 209632 after 18 hrs by CLSI broth microdilution method; details: isolate 209632, 18 h
Pseudomonas aeruginosa [2] = assay: Selectivity index, ratio of MIC for against IMP-4 producing Pseudomonas aeruginosa isolate 207272 to MIC for against IMP-4 producing Pseudomonas aeruginosa isolate 207272 in presence of BPL
Escherichia coli [3] = assay: Antibacterial activity against extended-spectrum beta-lactamase producing Escherichia coli isolate 209285 after 18 hrs by CLSI broth microdilution method; details: isolate 209285, 18 h
Escherichia coli [4] = assay: Antibacterial activity against extended-spectrum beta-lactamase producing Escherichia coli isolate 106342 after 18 hrs by CLSI broth microdilution method; details: isolate 106342, 18 h
Klebsiella pneumoniae [5] = assay: Antibacterial activity against KPC-2 producing Klebsiella pneumoniae isolate 209735 after 18 hrs by CLSI broth microdilution method; details: isolate 209735, 18 h
Klebsiella pneumoniae [6] = assay: Selectivity index, ratio of MIC for against KPC-2 producing Klebsiella pneumoniae isolate 209632 to MIC for against KPC-2 producing Klebsiella pneumoniae isolate 209632 in presence of BPL
Klebsiella pneumoniae [7] = assay: Antibacterial activity against KPC-2 producing Klebsiella pneumoniae isolate 212423 after 18 hrs by CLSI broth microdilution method; details: isolate 212423, 18 h
Pseudomonas aeruginosa [8] = assay: Antibacterial activity against IMP-4 producing Pseudomonas aeruginosa isolate 209321 after 18 hrs in presence of BPL by CLSI broth microdilution method; details: isolate 209321, 18 h
In short: (§1)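 CLSI broth microdilution against clinical isolates (ESBL E. coli, KPC-2 MDR K. pneumoniae, IMP-4 MDR P. aeruginosa; five per species). Iron limitation: Mueller-Hinton broth supplemented with 16 mg/liter 2,2'-bipyridyl to complex iron and induce iron uptake systems. Read-out: MIC.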

Escherichia coli [9] = assay: Selectivity index, ratio of MIC for against extended-spectrum beta-lactamase producing Escherichia coli isolate 106342 to MIC for extended-spectrum beta-lactamase producing Escherichia coli isolate 106342 in presence of BPL
Klebsiella pneumoniae [10] = assay: Antibacterial activity against KPC-2 producing Klebsiella pneumoniae isolate 212229 after 18 hrs by CLSI broth microdilution method; details: isolate 212229, 18 h
Klebsiella pneumoniae [11] = assay: Antibacterial activity against KPC-2 producing Klebsiella pneumoniae isolate 212232 after 18 hrs by CLSI broth microdilution method; details: isolate 212232, 18 h
Klebsiella pneumoniae [12] = assay: Selectivity index, ratio of MIC for against KPC-2 producing Klebsiella pneumoniae isolate 212232 to MIC for against KPC-2 producing Klebsiella pneumoniae isolate 212232 in presence of BPL
Pseudomonas aeruginosa [13] = assay: Antibacterial activity against IMP-4 producing Pseudomonas aeruginosa isolate 209321 after 18 hrs by CLSI broth microdilution method; details: isolate 209321, 18 h
Pseudomonas aeruginosa [14] = assay: Antibacterial activity against IMP-4 producing Pseudomonas aeruginosa isolate 212886 after 18 hrs in presence of BPL by CLSI broth microdilution method; details: isolate 212886, 18 h; in short: as §1
Escherichia coli [15] = assay: Antibacterial activity against extended-spectrum beta-lactamase producing Escherichia coli isolate 209285 after 18 hrs in presence of BPL by CLSI broth microdilution method; details: isolate 209285, 18 h; in short: as §1
Escherichia coli [16] = assay: Selectivity index, ratio of MIC for against extended-spectrum beta-lactamase producing Escherichia coli isolate 212648 to MIC for extended-spectrum beta-lactamase producing Escherichia coli isolate 212648 in presence of BPL
Escherichia coli [17] = assay: Antibacterial activity against extended-spectrum beta-lactamase producing Escherichia coli isolate 208687 after 18 hrs in presence of BPL by CLSI broth microdilution method; details: isolate 208687, 18 h; in short: as §1
Escherichia coli [18] = assay: Selectivity index, ratio of MIC for against Escherichia coli isolate 210737 to MIC for Escherichia coli isolate 210737 in presence of BPL
Escherichia coli [19] = assay: Antibacterial activity against extended-spectrum beta-lactamase producing Escherichia coli isolate 212648 after 18 hrs by CLSI broth microdilution method; details: isolate 212648, 18 h
Klebsiella pneumoniae [20] = assay: Antibacterial activity against KPC-2 producing Klebsiella pneumoniae isolate 212229 after 18 hrs in presence of BPL by CLSI broth microdilution method; details: isolate 212229, 18 h; in short: as §1
Pseudomonas aeruginosa [21] = assay: Antibacterial activity against IMP-4 producing Pseudomonas aeruginosa isolate 207272 after 18 hrs in presence of BPL by CLSI broth microdilution method; details: isolate 207272, 18 h; in short: as §1
Escherichia coli [22] = assay: Selectivity index, ratio of MIC for against extended-spectrum beta-lactamase producing Escherichia coli isolate 208687 to MIC for extended-spectrum beta-lactamase producing Escherichia coli isolate 208687 in presence of BPL
Pseudomonas aeruginosa [23] = assay: Antibacterial activity against IMP-4 producing Pseudomonas aeruginosa isolate 209471 after 18 hrs in presence of BPL by CLSI broth microdilution method; details: isolate 209471, 18 h; in short: as §1
Klebsiella pneumoniae [24] = assay: Selectivity index, ratio of MIC for against KPC-2 producing Klebsiella pneumoniae isolate 212423 to MIC for against KPC-2 producing Klebsiella pneumoniae isolate 212423 in presence of BPL
Pseudomonas aeruginosa [25] = assay: Antibacterial activity against IMP-4 producing Pseudomonas aeruginosa isolate 208247 after 18 hrs in presence of BPL by CLSI broth microdilution method; details: isolate 208247, 18 h; in short: as §1
Escherichia coli [26] = assay: Antibacterial activity against extended-spectrum beta-lactamase producing Escherichia coli isolate 106342 after 18 hrs in presence of BPL by CLSI broth microdilution method; details: isolate 106342, 18 h; in short: as §1
Pseudomonas aeruginosa [27] = assay: Selectivity index, ratio of MIC for against IMP-4 producing Pseudomonas aeruginosa isolate 209321 to MIC for against IMP-4 producing Pseudomonas aeruginosa isolate 209321 in presence of BPL
Pseudomonas aeruginosa [28] = assay: Antibacterial activity against IMP-4 producing Pseudomonas aeruginosa isolate 208247 after 18 hrs by CLSI broth microdilution method; details: isolate 208247, 18 h
Klebsiella pneumoniae [29] = assay: Antibacterial activity against KPC-2 producing Klebsiella pneumoniae isolate 209735 after 18 hrs in presence of BPL by CLSI broth microdilution method; details: isolate 209735, 18 h; in short: as §1
Klebsiella pneumoniae [30] = assay: Selectivity index, ratio of MIC for against KPC-2 producing Klebsiella pneumoniae isolate 212229 to MIC for against KPC-2 producing Klebsiella pneumoniae isolate 212229 in presence of BPL
Pseudomonas aeruginosa [31] = assay: Antibacterial activity against IMP-4 producing Pseudomonas aeruginosa isolate 212886 after 18 hrs by CLSI broth microdilution method; details: isolate 212886, 18 h
Escherichia coli [32] = assay: Selectivity index, ratio of MIC for against extended-spectrum beta-lactamase producing Escherichia coli isolate 209285 to MIC for extended-spectrum beta-lactamase producing Escherichia coli isolate 209285 in presence of BPL
Escherichia coli [33] = assay: Antibacterial activity against Escherichia coli isolate 210737 after 18 hrs by CLSI broth microdilution method; details: isolate 210737, 18 h
Escherichia coli [34] = assay: Antibacterial activity against Escherichia coli isolate 210737 after 18 hrs in presence of BPL by CLSI broth microdilution method; details: isolate 210737, 18 h; in short: as §1
Klebsiella pneumoniae [35] = assay: Selectivity index, ratio of MIC for against KPC-2 producing Klebsiella pneumoniae isolate 209735 to MIC for against KPC-2 producing Klebsiella pneumoniae isolate 209735 in presence of BPL
Pseudomonas aeruginosa [36] = assay: Antibacterial activity against IMP-4 producing Pseudomonas aeruginosa isolate 207272 after 18 hrs by CLSI broth microdilution method; details: isolate 207272, 18 h
Klebsiella pneumoniae [37] = assay: Antibacterial activity against KPC-2 producing Klebsiella pneumoniae isolate 209632 after 18 hrs in presence of BPL by CLSI broth microdilution method; details: isolate 209632, 18 h; in short: as §1
Pseudomonas aeruginosa [38] = assay: Selectivity index, ratio of MIC for against IMP-4 producing Pseudomonas aeruginosa isolate 209471 to MIC for against IMP-4 producing Pseudomonas aeruginosa isolate 209471 in presence of BPL
Escherichia coli [39] = assay: Antibacterial activity against extended-spectrum beta-lactamase producing Escherichia coli isolate 208687 after 18 hrs by CLSI broth microdilution method; details: isolate 208687, 18 h
Escherichia coli [40] = assay: Antibacterial activity against extended-spectrum beta-lactamase producing Escherichia coli isolate 212648 after 18 hrs in presence of BPL by CLSI broth microdilution method; details: isolate 212648, 18 h; in short: as §1
Klebsiella pneumoniae [41] = assay: Antibacterial activity against KPC-2 producing Klebsiella pneumoniae isolate 212423 after 18 hrs in presence of BPL by CLSI broth microdilution method; details: isolate 212423, 18 h; in short: as §1
Klebsiella pneumoniae [42] = assay: Antibacterial activity against KPC-2 producing Klebsiella pneumoniae isolate 212232 after 18 hrs in presence of BPL by CLSI broth microdilution method; details: isolate 212232, 18 h; in short: as §1
Pseudomonas aeruginosa [43] = assay: Antibacterial activity against IMP-4 producing Pseudomonas aeruginosa isolate 209471 after 18 hrs by CLSI broth microdilution method; details: isolate 209471, 18 h

CC(C)C(O/N=C(\C(=O)N[C@@H]1C(=O)N(S(=O)(=O)O)[C@@H]1CN1CCNCC1)c1csc(N)n1)c1cc(=O)c(O)cn1O (stereo partly drawn)
MIC (Klebsiella pneumoniae [1]): > 64 µg/mL
Selectivity Index (Pseudomonas aeruginosa [2]): 1
MIC (Escherichia coli [3]): 2 µg/mL (≈ 3.25 µM)
MIC (Escherichia coli [4]): 2 µg/mL (≈ 3.25 µM)
MIC (Klebsiella pneumoniae [5]): > 64 µg/mL
Selectivity Index (Klebsiella pneumoniae [6]): 1 - 8
MIC (Klebsiella pneumoniae [7]): 4 µg/mL (≈ 6.51 µM)
MIC (Pseudomonas aeruginosa [8]): 32 µg/mL
Selectivity Index (Escherichia coli [9]): 2
MIC (Klebsiella pneumoniae [10]): 2 µg/mL (≈ 3.25 µM)
MIC (Klebsiella pneumoniae [11]): 4 µg/mL (≈ 6.51 µM)
Selectivity Index (Klebsiella pneumoniae [12]): 8
MIC (Pseudomonas aeruginosa [13]): 32 µg/mL (≈ 52.1 µM)
MIC (Pseudomonas aeruginosa [14]): > 64 µg/mL
MIC (Escherichia coli [15]): 0.5 µg/mL
Selectivity Index (Escherichia coli [16]): 4
MIC (Escherichia coli [17]): 1 µg/mL
Selectivity Index (Escherichia coli [18]): 1
MIC (Escherichia coli [19]): 2 µg/mL (≈ 3.25 µM)
MIC (Klebsiella pneumoniae [20]): 2 µg/mL
MIC (Pseudomonas aeruginosa [21]): 64 µg/mL
Selectivity Index (Escherichia coli [22]): 2
MIC (Pseudomonas aeruginosa [23]): 64 µg/mL
Selectivity Index (Klebsiella pneumoniae [24]): 2
MIC (Pseudomonas aeruginosa [25]): > 64 µg/mL
MIC (Escherichia coli [26]): 1 µg/mL
Selectivity Index (Pseudomonas aeruginosa [27]): 1
MIC (Pseudomonas aeruginosa [28]): > 64 µg/mL
MIC (Klebsiella pneumoniae [29]): > 64 µg/mL
Selectivity Index (Klebsiella pneumoniae [30]): 1
MIC (Pseudomonas aeruginosa [31]): > 64 µg/mL
Selectivity Index (Escherichia coli [32]): 4
MIC (Escherichia coli [33]): 1 µg/mL (≈ 1.63 µM)
MIC (Escherichia coli [34]): 1 µg/mL
Selectivity Index (Klebsiella pneumoniae [35]): 1 - 8
MIC (Pseudomonas aeruginosa [36]): 64 µg/mL (≈ 104 µM)
MIC (Klebsiella pneumoniae [37]): > 64 µg/mL
Selectivity Index (Pseudomonas aeruginosa [38]): 1
MIC (Escherichia coli [39]): 2 µg/mL (≈ 3.25 µM)
MIC (Escherichia coli [40]): 0.5 µg/mL
MIC (Klebsiella pneumoniae [41]): 2 µg/mL
MIC (Klebsiella pneumoniae [42]): 0.5 µg/mL
MIC (Pseudomonas aeruginosa [43]): 64 µg/mL (≈ 104 µM)
